13 compounds from ChEMBL document CHEMBL1177731, “Complementarity between a docking and a high-throughput screen in discovering new cruzain inhibitors” (J Med Chem, 2010) can be followed below.

One may read the IC50 as the point on the concentration scale where inhibition reaches its midpoint. Broadly, the Ki is the dissociation constant of the complex between target and ligand, obtained from inhibition or displacement.

Calls of active or inactive are those of the source. The calls are words filed in the database; no cut-off is given here.

The target in test [1] is T1, Cruzipain (Trypanosoma cruzi, UniProt P25779). Briefly: Inhibition of Trypanosoma cruzi cruzain assessed as Z-Phe-Arg-aminomethylcoumarin cleavage.
Test [2] is described as follows: Inhibition of beta lactamase. A digest of the protocol:
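AmpC β-lactamase (1 nM final) with CENTA substrate (100 μM final; Km 48 μM) in 50 mM potassium phosphate, pH 7.0. Cleavage was read as absorbance at 405 nm over 3 min, and activity was taken from initial rates. Each compound was run twice: without Triton X-100 after a 5 min enzyme preincubation before substrate, and with 0.01% Triton X-100 with no preincubation. Inhibition was then compared between the two conditions.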

Test [3] has as its target T1, Cruzipain. Briefly: Inhibition of Trypanosoma cruzi cruzain assessed as Z-Phe-Arg-aminomethylcoumarin cleavage by competitive binding assay. A digest of the protocol:
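Cruzain (0.4 nM) in 0.1 M sodium acetate pH 5.5, 5 mM DTT, 0.01% Triton X-100. Each compound tested at four or more concentrations against seven Z-FR-AMC levels (0.31-20 μM, 2-fold steps). Activity from initial rates over 5 min. Ki derived from Lineweaver-Burk and Dixon plots.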

T1 sequence (P25779 whole entry): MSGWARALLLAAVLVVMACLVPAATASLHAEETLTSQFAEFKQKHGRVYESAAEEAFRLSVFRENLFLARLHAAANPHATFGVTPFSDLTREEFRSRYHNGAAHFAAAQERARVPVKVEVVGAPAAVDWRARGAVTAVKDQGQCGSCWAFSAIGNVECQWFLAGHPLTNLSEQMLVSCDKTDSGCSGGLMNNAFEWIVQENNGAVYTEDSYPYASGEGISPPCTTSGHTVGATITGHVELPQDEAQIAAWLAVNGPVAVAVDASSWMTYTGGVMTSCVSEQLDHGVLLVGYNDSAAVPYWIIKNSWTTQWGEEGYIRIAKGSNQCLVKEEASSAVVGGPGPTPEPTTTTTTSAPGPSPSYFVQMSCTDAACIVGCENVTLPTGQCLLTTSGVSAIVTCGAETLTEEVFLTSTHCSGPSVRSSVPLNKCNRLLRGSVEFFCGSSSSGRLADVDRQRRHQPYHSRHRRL

On to `O=C(CNC(=O)c1ccccc1)OC(C(=O)Nc1cc(C(F)(F)F)ccc1Cl)c1ccccc1` (stereo unspecified), for which the half-inhibitory concentration (IC50) at Cruzipain [1] is 0.3 µM. Besides, the inhibition entry in test [2] was “inactive”. In addition, the Ki at Cruzipain [3] amounted to 0.065 µM.

For the compound `Cc1cc(C(=O)NCC(=O)OC(C(=O)Nc2cc(C(F)(F)F)ccc2Cl)c2ccccc2)ccc1[N+](=O)[O-]` (stereo unspecified), the IC50 at Cruzipain [1] came to 0.4 µM. In addition, the inhibition entry in test [2] is “inactive”.

Turning to `O=C(CNC(=O)c1ccc(Cl)cc1)OC(C(=O)Nc1ccc(Cl)cc1C(F)(F)F)c1ccccc1` (stereo unspecified), the concentration for half-maximal inhibition (IC50) at Cruzipain [1] stood at 0.7 µM. In addition, the inhibition entry in test [2] was “inactive”.

Consider `Cc1cc(NC(=O)COC(=O)C(Cc2ccccc2)NC(=O)c2ccco2)no1` (stereo unspecified), for which, on Cruzipain [1], the IC50 was found to be 38 µM. Also, the inhibition entry in test [2] is “inactive”.

As for `CC(C)C(NC(=O)c1ccco1)C(=O)NCC(c1ccco1)N1CCCCC1` (stereo unspecified), the IC50 at Cruzipain [1] was 7 µM. Also, the inhibition result in test [2] is “inactive”. Further, on Cruzipain [3], the Ki came to 6 µM.

Regarding `O=C(CNC(=O)c1ccc(Cl)cc1)OCC(=O)c1ccc2c(c1)OCCO2`, at Cruzipain [1], the half-maximal inhibitory concentration (IC50) is 0.5 µM. For the same compound, the inhibition result in test [2] was “inactive”.

Turning to `COCCn1c(C)cc(C(=O)COC(=O)CNC(=O)c2ccccc2)c1C`, at Cruzipain [1], the concentration for half-maximal inhibition (IC50) was 18 µM. For the same compound, in test [2], the inhibition result was “inactive”.

On to `COc1ccc(NC(=O)COC(=O)C(CC(C)C)N2C(=O)C3CC=CCC3C2=O)cc1Cl` (stereo unspecified), for which, on Cruzipain [3], the Ki was 0.8 µM.

For `COc1ccc(Cl)cc1NC(=O)COC(=O)C(CC(C)C)N1C(=O)C2CC=CCC2C1=O` (stereo unspecified), the IC50 at Cruzipain [1] came out at 1 µM. The inhibition entry in test [2] is “inactive”.

In the case of `CC(NC(=O)c1ccccc1Cl)C(=O)OC(C(=O)Nc1cc(C(F)(F)F)ccc1Cl)c1ccccc1` (stereo unspecified), the IC50 at Cruzipain [1] was 11 µM. Also, in test [2], the inhibition result was “inactive”.

In the case of `Cc1ccccc1OCC(=O)NCC(=O)OCC(=O)c1ccc2ccccc2c1`, the 50% inhibitory concentration (IC50) on Cruzipain [1] amounted to 0.7 µM. Besides, in test [2], the inhibition result is “inactive”.

`Clc1ccc2[nH]c3c(NCCCN4CCOCC4)ncnc3c2c1`: the Ki on Cruzipain [3] is 2 µM.

With `Cc1cc(NC(=O)COC(=O)C(Cc2c[nH]c3ccccc23)NC(=O)c2ccc(F)cc2)no1` (stereo unspecified), the IC50 on Cruzipain [1] amounted to 3 µM. Besides, in test [2], the inhibition result was “inactive”.
